# Hits are enriched below; roughly 3.5% of the tested compounds scored in any of these assays.
# b-catenin transl – beta-catenin nuclear translocation modulation. HeLa beta-catenin nuclear translocation, immunofluorescence imaging. nuclear translocation activity, % at 5 µM. 190,000 tested, 0.3% active;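 active = nuclear translocation activity above 50% at 5 µM, with a well cell count of 50 or more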;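 note: per-cell ratio of nuclear to cytoplasmic median beta-catenin stain intensity; plate controls were DMSO negative control for no effect and GSK-3 inhibitor IX positive control for full effect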
#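 Test system: human HeLa cells, endogenous beta-catenin. Times: 24 h compound exposure, 37°C. Measured by: beta-catenin immunofluorescence imaging with DAPI.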
# Efa HMGR inh – E. faecalis class II HMG-CoA reductase inhibition; purified E. faecalis HMGR, NADPH absorbance 340 nm kinetic; inhibition, % at 10 µM; 190,000 tested, 0.41% active; AID 1066;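 active = inhibition above a set limit, the median over all tested compounds plus 3 SD, cut at about 9.5% in these data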;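 note: enzyme runs in reverse so mevalonate oxidation gives rising NADPH absorbance; 0% = complete reaction with DMSO and 100% = background rate lacking mevalonate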
# MT stabilizer – stabilizes microtubules in HeLa cells. 200,000 tested, 0.83% active. HeLa tubulin immunostaining HCS, 24 h; share of cells brighter than vehicle mean+2SD. % tubulin-high responders, % at 10 µM;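 active = plate Z-score above 3 for both tubulin-high and condensed-nucleus cell shares, with cell loss under 80%, at 10 µM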;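 note: anti alpha tubulin signal scored within the nucleus-defined area of each cell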
# RAM network inh – yeast RAM network inhibition; inhibition, % at 50 µM; 190,000 tested, 1.8% active; S. cerevisiae dse1pr::URA3 reporter, 5-FOA growth OD615, 2 d; analog-sensitive cbk1-as2 kinase mutant strain; AID 868;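 active = inhibition above a set limit, 3 SD over mean compound inhibition, cut at about 8.4% in these data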;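 note: 0% = DMSO-only wells with no growth and 100% = 10 µM 1-NA-PP1 full growth; inhibition rescues growth on 5-FOA so higher OD means more RAM inhibition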
# BB579 growth dn – reduces growth of yeast BB579 in restrictive medium. inhibition, % at 10 µM. S. cerevisiae BB579 growth, OD615, 48 h. 140,000 tested, 0.51% active;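 active = inhibition above a set limit, 3 SD over the mean compound inhibition, cut at about 44% in these data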
#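 Test system: DeaD yeast strain BB579 / Buffer or medium: restrictive glucose-based CSMM-D medium / Doses: single 10 µM dose / Schedule: 4 h cell preincubation, 48 h compound exposure, 30 °C humidified / Technique: culture absorbance at 615 nm / Controls: amphotericin B positive control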
# Yeast lifespan up – extends the lifespan of yeast. S. cerevisiae growth with nicotinamide, OD615; deaD strain in restrictive glucose medium. inhibition of the nicotinamide effect, % at 10 µM. 130,000 tested, 0.68% active. AID 775;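 active = inhibition above a set limit, placed 3 SD over the median of all compounds, cut at about 26% in these data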;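 note: 0% = nicotinamide-treated wells and 100% = cells grown without nicotinamide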
#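 Material: Modified budding yeast, DeaD strain | Medium: Restrictive glucose medium | Probe or stimulus: 1.5 mM nicotinamide | Dosing: Single dose 10 µM compound, 0.25% DMSO | Times: 48 h at 30 °C | Technique: OD615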
# * hit, by the source's call; · = not tested or not shown.
SMILES,b-catenin transl,Efa HMGR inh,MT stabilizer,RAM network inh,BB579 growth dn,Yeast lifespan up
Cc1nc(-c2ccccc2)sc1C1(C)CC(c2ccc(C#N)cc2)=NO1 (stereo not drawn),-1.7,·,·,·,·,·
CC(/C=N\Nc1nnc2c(n1)[nH]c1c(C)cccc12)=C\c1ccco1,-2.5,13.1*,2.9,0.7,-77.0,-10.8
Cc1cc(NC(=O)COC(=O)c2ccccc2[N+](=O)[O-])no1,-0.8,-0.9,2.8,4.1,·,·
CC1=C(C(=O)OCc2ccccc2)C(c2ccc3ccccc3c2)NC(=O)N1CCCCCC(=O)O (stereo not drawn),·,-8.2,2.7,6.7,-33.1,25.5
Cc1nc(NCCCn2ccnc2)c2ccccc2n1,-1.9,-5.0,1.9,0.8,18.1,-8.5
COCCNC(=O)c1c(N)n(-c2cccc(C)c2)c2nc3ccccc3nc12,-5.7,1.1,1.7,10.0*,-28.2,2.4
CCN(CC)c1ccc(/C=N/n2nnnc2N)c(O)c1,·,-5.2,24.4*,-1.6,-5.2,-27.2
COc1ccc(-n2c(SC(C)C(=O)Nc3ncc(Cl)cc3Cl)nc3ccccc32)cc1 (stereo not drawn),13.0,-9.4,17.7*,3.9,-3.2,-0.6
CCCCN(C)C(=O)c1cc2c(s1)-c1ccccc1S(=O)(=O)C2,-1.2,·,·,·,·,·
CCCc1nc2c(sc3nc4c(cc32)COC(C)(C)C4)c(=O)n1Cc1ccco1,·,-0.7,1.3,3.2,-41.7,-6.3
O=C(Cc1ccc(-n2cccc2)cc1)NCc1ccccc1Cl,62.8*,-0.8,24.5*,2.9,0.9,-0.7
CCCCC(=O)Nc1ccc(C(=O)NNC(=S)NC(=O)c2cccs2)cc1,-1.0,-2.5,5.4,0.0,-23.2,35.7*
Cc1cccc(CSc2nc3ccncc3n2CC(=O)Nc2cc(C)cc(C)c2)c1,-2.9,12.5*,6.7,-1.7,-0.2,-0.4
Cc1cc(NC(=O)CCCC(=O)N(CC(=O)NC2CCCCC2)c2ccccc2)no1,-1.9,-1.1,4.2,0.1,-15.3,4.4
Cn1cc([N+](=O)[O-])c(C(=O)Nc2ccc3nc(-c4ccccc4)[nH]c3c2)n1,5.5,-5.7,6.0,0.1,-19.2,-4.2
CCN(CC)C(=O)COc1ccc2oc(-c3ccco3)cc(=O)c2c1,3.4,0.6,2.7,3.4,·,·
O=S1(=O)C=C(Sc2nnc(-c3ccccc3)o2)c2ccccc21,-0.6,0.3,2.4,2.6,36.4,43.3*
O=C(/C=C/c1ccco1)Nc1ccc(N2CCCC2)cc1,6.8,-1.0,24.6*,2.4,-44.5,-3.7
O=C(NC1CCCC1)c1cc2nc(-c3ccccc3)cc(-c3ccccc3)n2n1,-0.9,·,·,·,·,·
Cc1ccc(OCc2ccc(C(=O)NN)o2)cc1C,-0.2,·,·,·,·,·
COc1ccc2[nH]c(CN3CCC(CO)(CCOc4ccccc4)CC3)c(C)c2c1,0.5,1.1,3.5,0.4,·,·
CCOC(=O)c1sc(NC(=O)CSc2nnnn2-c2ccccc2)nc1C,-3.2,-3.5,2.5,3.2,-41.1,-9.4
COC(=O)c1ccc(S(=O)(=O)N2CCCCCC2)cc1,-5.4,-6.4,6.5,1.2,-22.0,2.5
c1ccc2c(-c3[nH]ncc3CNCCCn3ncc4ccccc43)cccc2c1,-0.1,-7.5,2.1,1.4,·,·
O=[N+]([O-])c1cccc(-c2nc(NCc3ccccc3)c3ccccc3n2)c1,-0.2,-3.9,4.4,8.7*,-23.3,2.7
SMILES,b-catenin transl,Efa HMGR inh,MT stabilizer,RAM network inh,BB579 growth dn,Yeast lifespan up
Cc1cc(/C=N/n2cnnc2)c(C)n1-c1ccc(Cl)cc1,3.9,0.4,3.0,1.5,2.5,2.7
COc1ccc(-c2nc3ccc(N4CCCC4)cc3c(=O)[nH]2)cc1OC,-1.0,-0.9,15.1*,2.4,-36.1,0.1
O=C(/C=C/Sc1ccccc1)c1ccc(Cl)cc1,-2.4,0.0,3.2,1.5,-58.1,27.9*
COc1ccc(-c2cc(C(=O)N3CCN(c4ccccc4)CC3)c3ccccc3n2)cc1OC,0.1,-3.1,2.0,0.5,17.9,1.8
COc1ccc(C(=O)NNC(=O)C2CCN(S(=O)(=O)c3ccc(C)cc3)CC2)cc1,0.9,0.0,1.7,1.2,·,·
COc1ccc(C)cc1NC(=O)C(Sc1nnnn1C)c1ccccc1 (stereo not drawn),-2.9,14.6*,2.5,0.1,·,·
O=C(/C(=C/c1ccc(Cl)cc1)c1nc2ccccc2[nH]1)c1ccccc1,-0.4,-28.5,46.7*,2.6,-9.6,9.7
N#CC(C#N)=Cc1cc2ccccc2nc1N1CCOCC1,-2.0,14.0*,2.5,3.1,-39.7,12.9
Cc1cc(C)nc(SC2=CS(=O)(=O)c3ccccc32)n1,-0.9,-3.0,2.9,0.7,-7.1,-8.6
Cc1cccc(N(C(=O)c2csnn2)C(C(=O)NC(C)(C)C)c2cccs2)c1 (stereo not drawn),0.8,-0.8,0.9,0.7,-21.8,-21.3
CC(C)CCC(O)(CCC(C)C)C(=O)NNc1ccccc1,-1.3,4.5,3.9,0.5,-42.9,4.2
Cc1ccc(CSc2ncnc3c2cnn3-c2ccc(C)cc2)cc1,-4.3,-3.7,8.0,9.5*,-28.2,4.5
O=C(C1CCN(S(=O)(=O)c2ccccc2F)CC1)N1CCc2ccccc2C1,-0.6,-3.6,5.1,-0.6,·,·
COC(=O)c1sccc1NC(=O)CSc1cc(Cl)ccc1Cl,·,-9.0,3.5,9.5*,-34.2,-14.5
Oc1ccc(O)c(Cc2nc3ccccc3s2)c1,-0.5,-3.9,13.2*,-0.1,·,·
CCc1ccc2nc(NC(=O)c3ccc(N4C(=O)CCC4=O)cc3)sc2c1,0.1,·,·,·,·,·
COc1ccccc1N=CC1=C(O)CC(c2ccccc2)CC1=O (stereo not drawn),96.5*,0.8,4.7,5.1,-31.1,-4.8
CO/N=C/c1cccn1-c1nccc(N(C)C)c1C#N,-1.7,-1.6,2.6,3.4,·,·
Cc1c(NC(=O)C(C)OC(=O)/C=C/c2ccc3c(c2)OCO3)c(=O)n(-c2ccccc2)n1C (stereo not drawn),-0.4,-0.7,3.4,-0.4,·,·
Cc1ccc(C(=O)NC(C)c2ccc3c(c2)OCO3)s1 (stereo not drawn),3.7,13.3*,1.3,2.2,·,·
O=[N+]([O-])C(/C=C(\Cl)[N+](=O)[O-])=C1N(Cc2ccc(Cl)nc2)CCN1Cc1ccc(Cl)nc1,·,13.4*,3.0,4.6,-22.4,-11.7
COc1ccc(Oc2ccc(-c3ccn[nH]3)cc2)cc1,0.2,·,·,·,·,·
CC1=CC(=O)C=C(C)C1=NOS(=O)(=O)c1ccccc1,-6.3,-3.7,3.3,-1.6,99.8*,-28.3
S=c1[nH]ncn2c1cc1oc3ccccc3c12,-5.2,-2.0,7.9,1.1,·,·
COc1ccc(S(=O)(=O)Nc2ccccc2C(F)(F)F)cc1,0.6,0.3,3.3,0.9,-38.0,25.0
CCn1c(SCC(=O)Nc2cccc(C)c2)nc2nc3c(cc2c1=O)COC(C)(C)C3,-2.3,·,·,·,·,·
